Measurements published in the M2OR odorant receptor database.

Assays:
Settings in all cases: stereoisomer not certain
[1] = target: T1, OR13C2 (Homo sapiens) (UniProt Q8NGS9)
T1 sequence (whole entry): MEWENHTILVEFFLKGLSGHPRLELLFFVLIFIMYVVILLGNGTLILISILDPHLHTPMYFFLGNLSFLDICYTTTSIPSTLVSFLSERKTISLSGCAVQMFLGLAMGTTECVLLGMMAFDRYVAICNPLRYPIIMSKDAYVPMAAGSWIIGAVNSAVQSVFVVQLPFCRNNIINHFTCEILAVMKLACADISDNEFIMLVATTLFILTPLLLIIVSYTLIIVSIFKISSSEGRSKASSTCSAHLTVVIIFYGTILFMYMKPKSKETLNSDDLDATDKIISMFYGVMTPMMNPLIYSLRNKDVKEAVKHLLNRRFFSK
Method in brief: (§1)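 Transient luciferase assays in mammalian cell lines were common, though methods varied by source. The values come from published papers and their supplementary material, with extra details from the original authors when needed. Responsive refers to a measured signal the original authors judged statistically different from baseline, and non-responsive (inactive) to the remainder.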

[2] = target: T2, OR13C3 (Homo sapiens) (UniProt Q8NGS6)
T2 sequence (whole entry): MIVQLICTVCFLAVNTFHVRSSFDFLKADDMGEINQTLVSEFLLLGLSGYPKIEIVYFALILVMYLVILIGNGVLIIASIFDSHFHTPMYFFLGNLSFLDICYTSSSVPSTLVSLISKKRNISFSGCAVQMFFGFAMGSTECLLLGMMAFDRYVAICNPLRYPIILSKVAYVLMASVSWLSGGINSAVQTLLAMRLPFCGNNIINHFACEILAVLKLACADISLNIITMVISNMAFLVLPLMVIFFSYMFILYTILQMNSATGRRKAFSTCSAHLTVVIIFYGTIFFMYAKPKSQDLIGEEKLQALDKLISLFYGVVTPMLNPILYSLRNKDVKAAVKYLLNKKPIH
Method in brief: as §1

[3] = target: T3, OR13C4 (Homo sapiens) (UniProt Q8NGS5)
T3 sequence (whole entry): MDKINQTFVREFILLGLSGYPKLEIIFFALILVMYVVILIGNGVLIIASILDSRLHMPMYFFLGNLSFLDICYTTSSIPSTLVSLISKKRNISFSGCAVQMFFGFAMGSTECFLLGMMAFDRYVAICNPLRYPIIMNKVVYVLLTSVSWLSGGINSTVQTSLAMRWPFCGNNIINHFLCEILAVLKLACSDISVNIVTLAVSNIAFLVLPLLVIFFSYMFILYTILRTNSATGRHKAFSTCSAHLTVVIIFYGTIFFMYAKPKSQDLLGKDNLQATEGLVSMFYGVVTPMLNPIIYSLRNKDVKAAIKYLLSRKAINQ
Method in brief: as §1

[4] = target: T4, OR13C5 (Homo sapiens) (UniProt Q8NGS8)
T4 sequence (whole entry): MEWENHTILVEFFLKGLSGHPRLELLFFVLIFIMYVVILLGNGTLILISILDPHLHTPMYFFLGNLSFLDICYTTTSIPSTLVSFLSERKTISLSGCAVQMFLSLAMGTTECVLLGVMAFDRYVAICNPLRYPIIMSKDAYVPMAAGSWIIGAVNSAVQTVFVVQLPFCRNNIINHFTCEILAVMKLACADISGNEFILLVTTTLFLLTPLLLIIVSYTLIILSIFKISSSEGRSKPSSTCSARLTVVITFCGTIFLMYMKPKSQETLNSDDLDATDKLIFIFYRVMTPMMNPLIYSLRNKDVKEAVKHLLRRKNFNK
Method in brief: as §1

[5] = target: OR13C7 (Homo sapiens) (UniProt P0DN81)
Chain of OR13C7 (Homo sapiens) (P0DN81 whole entry): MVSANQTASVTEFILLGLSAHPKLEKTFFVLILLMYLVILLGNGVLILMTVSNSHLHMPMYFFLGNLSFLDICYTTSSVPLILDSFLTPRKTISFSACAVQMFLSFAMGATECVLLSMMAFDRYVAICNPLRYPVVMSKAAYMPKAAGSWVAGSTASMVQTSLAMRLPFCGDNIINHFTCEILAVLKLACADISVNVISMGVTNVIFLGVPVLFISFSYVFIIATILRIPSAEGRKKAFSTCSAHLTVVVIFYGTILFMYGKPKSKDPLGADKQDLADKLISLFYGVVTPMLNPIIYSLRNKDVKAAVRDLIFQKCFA
Method in brief: as §1

[6] = target: T5, OR13C8 (Homo sapiens) (UniProt Q8NGS7)
T5 sequence (whole entry): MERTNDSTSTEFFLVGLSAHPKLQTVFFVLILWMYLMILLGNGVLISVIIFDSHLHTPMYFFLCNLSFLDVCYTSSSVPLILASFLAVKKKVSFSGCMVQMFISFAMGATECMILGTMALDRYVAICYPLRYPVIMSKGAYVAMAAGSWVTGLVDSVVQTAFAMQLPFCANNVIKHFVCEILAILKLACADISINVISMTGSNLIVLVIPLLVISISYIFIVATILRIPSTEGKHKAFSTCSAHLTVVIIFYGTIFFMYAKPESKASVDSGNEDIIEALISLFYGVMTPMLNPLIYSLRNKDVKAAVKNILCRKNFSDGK
Method in brief: as §1

[7] = target: T6, OR13C9 (Homo sapiens) (UniProt Q8NGT0)
T6 sequence (whole entry): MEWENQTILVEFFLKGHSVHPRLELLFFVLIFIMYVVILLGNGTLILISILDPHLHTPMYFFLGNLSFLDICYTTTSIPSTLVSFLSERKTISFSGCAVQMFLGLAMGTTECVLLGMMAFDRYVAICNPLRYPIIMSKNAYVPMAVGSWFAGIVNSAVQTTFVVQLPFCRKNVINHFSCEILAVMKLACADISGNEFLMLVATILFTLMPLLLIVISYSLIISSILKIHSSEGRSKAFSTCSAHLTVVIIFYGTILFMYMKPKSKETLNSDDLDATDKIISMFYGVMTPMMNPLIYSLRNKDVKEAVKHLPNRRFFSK
Method in brief: as §1

[8] = target: T7, OR13D1 (Homo sapiens) (UniProt Q8NGV5)
T7 sequence (whole entry): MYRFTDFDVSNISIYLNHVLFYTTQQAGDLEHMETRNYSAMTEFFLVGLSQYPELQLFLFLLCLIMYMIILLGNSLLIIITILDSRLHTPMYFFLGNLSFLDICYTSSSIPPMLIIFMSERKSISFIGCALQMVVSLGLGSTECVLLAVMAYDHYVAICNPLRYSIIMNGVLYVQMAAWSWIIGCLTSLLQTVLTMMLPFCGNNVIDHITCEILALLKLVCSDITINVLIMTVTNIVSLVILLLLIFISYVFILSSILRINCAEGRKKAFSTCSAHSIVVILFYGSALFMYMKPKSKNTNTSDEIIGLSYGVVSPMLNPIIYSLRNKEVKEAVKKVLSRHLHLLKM
Method in brief: as §1

[9] = target: T8, OR13F1 (Homo sapiens) (UniProt Q8NGS4)
T8 sequence (whole entry): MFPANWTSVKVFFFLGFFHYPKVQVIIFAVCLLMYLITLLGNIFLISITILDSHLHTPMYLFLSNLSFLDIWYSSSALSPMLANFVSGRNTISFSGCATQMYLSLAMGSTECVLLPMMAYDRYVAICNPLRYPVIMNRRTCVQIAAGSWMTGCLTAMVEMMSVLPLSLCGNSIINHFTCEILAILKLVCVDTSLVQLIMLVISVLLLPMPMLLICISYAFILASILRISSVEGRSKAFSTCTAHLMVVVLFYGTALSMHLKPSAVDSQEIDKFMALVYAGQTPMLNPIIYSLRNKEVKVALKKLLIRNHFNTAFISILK
Method in brief: as §1

[10] = target: T9, OR13G1 (Homo sapiens) (UniProt Q8NGZ3)
T9 sequence (whole entry): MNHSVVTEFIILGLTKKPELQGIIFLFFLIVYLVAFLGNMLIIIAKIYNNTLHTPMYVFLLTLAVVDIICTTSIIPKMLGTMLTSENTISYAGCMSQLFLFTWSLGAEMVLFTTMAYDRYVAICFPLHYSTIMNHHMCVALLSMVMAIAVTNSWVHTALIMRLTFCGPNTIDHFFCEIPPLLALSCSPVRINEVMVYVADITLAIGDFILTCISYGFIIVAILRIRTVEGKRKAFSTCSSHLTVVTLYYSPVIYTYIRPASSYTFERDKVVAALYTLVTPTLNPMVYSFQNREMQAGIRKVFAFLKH
Method in brief: as §1

[11] = target: T10, OR13H1 (Homo sapiens) (UniProt Q8NG92)
T10 sequence (whole entry): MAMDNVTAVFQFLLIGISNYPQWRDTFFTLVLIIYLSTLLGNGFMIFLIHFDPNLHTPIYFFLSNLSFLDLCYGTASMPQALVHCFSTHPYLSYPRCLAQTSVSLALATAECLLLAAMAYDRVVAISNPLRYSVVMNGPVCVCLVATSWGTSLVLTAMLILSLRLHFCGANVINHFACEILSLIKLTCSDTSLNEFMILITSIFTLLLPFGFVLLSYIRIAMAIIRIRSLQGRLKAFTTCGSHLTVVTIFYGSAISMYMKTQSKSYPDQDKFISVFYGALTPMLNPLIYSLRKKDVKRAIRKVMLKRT
Method in brief: as §1

[12] = target: T11, OR13J1 (Homo sapiens) (UniProt Q8NGT2)
T11 sequence (whole entry): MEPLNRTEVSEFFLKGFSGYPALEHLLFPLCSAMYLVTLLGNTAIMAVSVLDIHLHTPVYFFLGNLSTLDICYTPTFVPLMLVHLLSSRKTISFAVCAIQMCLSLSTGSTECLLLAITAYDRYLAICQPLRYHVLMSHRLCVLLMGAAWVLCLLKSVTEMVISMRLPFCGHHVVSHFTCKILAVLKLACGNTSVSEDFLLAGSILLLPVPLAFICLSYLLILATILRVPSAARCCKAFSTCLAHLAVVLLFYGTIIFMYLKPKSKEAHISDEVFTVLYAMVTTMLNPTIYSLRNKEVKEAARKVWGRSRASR
Method in brief: as §1

[13] = target: T12, OR14A16 (Homo sapiens) (UniProt Q8NHC5)
T12 sequence (whole entry): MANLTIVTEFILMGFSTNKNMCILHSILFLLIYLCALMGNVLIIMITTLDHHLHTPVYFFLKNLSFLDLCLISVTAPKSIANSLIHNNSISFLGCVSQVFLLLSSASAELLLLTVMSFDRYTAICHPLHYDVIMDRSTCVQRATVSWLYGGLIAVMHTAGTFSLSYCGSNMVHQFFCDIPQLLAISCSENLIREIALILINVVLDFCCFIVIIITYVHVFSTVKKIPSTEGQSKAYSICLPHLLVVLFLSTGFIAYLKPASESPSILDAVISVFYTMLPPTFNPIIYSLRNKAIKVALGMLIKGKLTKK
Method in brief: as §1

[14] = target: T13, OR14A2 (Homo sapiens) (UniProt Q96R54)
T13 sequence (whole entry): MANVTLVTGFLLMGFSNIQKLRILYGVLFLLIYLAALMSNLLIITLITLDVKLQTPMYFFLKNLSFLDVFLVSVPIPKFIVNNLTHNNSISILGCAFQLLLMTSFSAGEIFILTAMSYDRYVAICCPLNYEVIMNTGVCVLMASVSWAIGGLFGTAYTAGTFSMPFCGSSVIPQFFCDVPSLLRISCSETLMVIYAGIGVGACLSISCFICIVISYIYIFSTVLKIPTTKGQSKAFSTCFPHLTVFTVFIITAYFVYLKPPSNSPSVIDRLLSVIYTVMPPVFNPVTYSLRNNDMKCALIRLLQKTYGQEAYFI
Method in brief: as §1

[15] = target: T14, OR14C36 (Homo sapiens) (UniProt Q8NHC7)
T14 sequence (whole entry): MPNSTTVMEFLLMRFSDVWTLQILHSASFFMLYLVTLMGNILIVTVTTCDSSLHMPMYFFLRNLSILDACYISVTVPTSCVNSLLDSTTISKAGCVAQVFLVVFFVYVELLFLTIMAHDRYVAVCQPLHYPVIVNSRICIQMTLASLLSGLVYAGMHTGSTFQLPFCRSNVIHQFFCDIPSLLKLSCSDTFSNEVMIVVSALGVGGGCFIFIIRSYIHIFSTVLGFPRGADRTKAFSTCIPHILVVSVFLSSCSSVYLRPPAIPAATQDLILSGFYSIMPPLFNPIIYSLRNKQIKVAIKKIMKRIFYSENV
Method in brief: as §1

[16] = target: T15, OR14I1 (Homo sapiens) (UniProt A6ND48)
T15 sequence (whole entry): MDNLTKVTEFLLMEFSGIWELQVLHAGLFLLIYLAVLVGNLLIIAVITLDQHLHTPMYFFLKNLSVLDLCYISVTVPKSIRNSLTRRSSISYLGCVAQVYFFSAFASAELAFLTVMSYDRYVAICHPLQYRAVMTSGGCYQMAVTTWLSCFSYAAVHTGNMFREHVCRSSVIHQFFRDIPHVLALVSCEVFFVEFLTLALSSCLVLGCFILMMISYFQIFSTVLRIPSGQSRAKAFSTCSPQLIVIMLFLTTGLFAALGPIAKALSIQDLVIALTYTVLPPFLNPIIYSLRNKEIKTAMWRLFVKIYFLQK
Method in brief: as §1

[17] = target: T16, OR14J1 (Homo sapiens) (UniProt Q9UGF5)
T16 sequence (whole entry): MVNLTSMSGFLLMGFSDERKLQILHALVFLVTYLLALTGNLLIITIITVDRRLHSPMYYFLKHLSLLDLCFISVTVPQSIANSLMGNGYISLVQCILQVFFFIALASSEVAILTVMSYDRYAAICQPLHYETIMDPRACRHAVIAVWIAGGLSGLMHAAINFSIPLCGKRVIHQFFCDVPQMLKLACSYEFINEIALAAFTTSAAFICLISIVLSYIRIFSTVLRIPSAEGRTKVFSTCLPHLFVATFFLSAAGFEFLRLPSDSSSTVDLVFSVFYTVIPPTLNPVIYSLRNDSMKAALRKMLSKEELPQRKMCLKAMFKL
Method in brief: as §1

[18] = target: T17, OR14K1 (Homo sapiens) (UniProt Q8NGZ2)
T17 sequence (whole entry): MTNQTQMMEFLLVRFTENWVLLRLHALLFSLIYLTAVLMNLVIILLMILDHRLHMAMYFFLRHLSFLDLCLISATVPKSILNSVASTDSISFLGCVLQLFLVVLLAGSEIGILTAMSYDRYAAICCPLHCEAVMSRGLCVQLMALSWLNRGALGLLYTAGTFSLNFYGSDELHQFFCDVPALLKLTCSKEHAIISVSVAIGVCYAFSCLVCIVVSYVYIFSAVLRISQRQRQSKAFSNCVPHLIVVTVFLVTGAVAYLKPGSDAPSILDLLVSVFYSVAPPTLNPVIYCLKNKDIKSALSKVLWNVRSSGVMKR
Method in brief: as §1

[19] = target: T18, OR1A1 (Homo sapiens) (UniProt Q9P1Q5)
T18 sequence (whole entry): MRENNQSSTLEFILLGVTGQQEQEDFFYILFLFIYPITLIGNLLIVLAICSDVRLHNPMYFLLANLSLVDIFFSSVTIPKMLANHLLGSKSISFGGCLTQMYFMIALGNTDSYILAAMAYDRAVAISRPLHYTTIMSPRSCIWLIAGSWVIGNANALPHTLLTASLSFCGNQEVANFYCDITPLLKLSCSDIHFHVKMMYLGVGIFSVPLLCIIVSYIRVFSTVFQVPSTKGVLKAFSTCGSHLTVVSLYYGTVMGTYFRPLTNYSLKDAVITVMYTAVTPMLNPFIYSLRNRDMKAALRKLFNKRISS
Method in brief: as §1

[20] = system: OR1A1 A154T N155S
Method in brief: as §1

Measured: odorant receptor agonist call

CC1CCCCCCCCCCCCC(=O)C1 (stereo not drawn)
active: [19]
not listed: [20]
inactive: all other assays above

CCCCCCCC1CCCC(=O)O1 (stereo not drawn)
inactive: [19]

CC1=C(O)C(=O)C(C)O1 (stereo not drawn)
not listed: [5] | [20]
inactive: all other assays above

CCCCCCO
inactive: [19]

Cc1cccc(O)c1
inactive: [19]

CC(C)CC=O
inactive: [19]

CCCC(C)=O
inactive: [19]

CC(C)=CCCC(C)CCO (stereo not drawn)
active: [20]
